Data taken from ChEMBL document CHEMBL1781977, “Design and synthesis of 3,5-diarylisoxazole derivatives as novel class of anti-hyperglycemic and lipid lowering agents” (Bioorg Med Chem, 2009).
pIC50: −log10 of the molar value. Calls of active or inactive are those of the source. No cut-off for these calls is given here.

How the values were obtained:
[1] = tested on: Rattus norvegicus; test: Antihyperglycemic activity against sucrose challenged streptozotocin-induced diabetic Sprague-Dawley albino rat assessed as reduction in blood glucose level at 100 mg/kg, po administered 30 mins before sucrose challenge measured after 5 hrs; format: functional
Method in brief: (§1)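 Male Sprague Dawley rats, 160 ± 20 g, fasted overnight, given streptozotocin 60 mg/kg ip in 100 mM citrate pH 4.5. Rats with glucose 144–270 mg/dl at 48 h count as diabetic, 5–6 per group. Dosed 100 mg/kg orally in 1.0% gum acacia. Sucrose 2.5 g/kg given 30 min later. Glucose read at 30–300 min and 24 h. Non-responders excluded.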

[2] = tested on: Rattus norvegicus; test: Antihyperglycemic activity against sucrose challenged streptozotocin-induced diabetic Sprague-Dawley albino rat assessed as reduction in blood glucose level at 50 mg/kg, po administered 30 mins before sucrose challenge; format: functional
Method in brief: (§2)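 Streptozotocin-diabetic Sprague Dawley rats: streptozotocin 60 mg/kg ip in citrate pH 4.5; rats at 144–270 mg/dl after 48 h used. Oral doses of 7.5–100 mg/kg in 1.0% gum acacia, then sucrose 2.5 g/kg. Glucose measured at 30, 60, 90, 120, 180, 240, 300 and 1440 min. ED50 taken from dose response. Mean ± SD, n = 5; Dunnett's test.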

[3] = tested on: Rattus norvegicus; test: Antihyperglycemic activity against sucrose challenged streptozotocin-induced diabetic Sprague-Dawley albino rat assessed as reduction in blood glucose level administered orally 30 mins before sucrose challenge; format: functional; details: po; method in brief: as §2
[4] = tested on: Mus musculus; test: Antihyperglycemic activity in C57BL/Ks db/db mouse assessed as reduction in blood glucose level at 100 mg/kg, po measured 10 days post dose by postprandial glucose tolerance test; format: functional; details: 240 h, in the assay text read “oral glucose tolerance test” for “postprandial glucose tolerance test”
Method in brief: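 db/db mice (C57BL/KsBom, 12–18 weeks, 40–50 g) given 100 mg/kg orally, vehicle 1.0% gum acacia. Day 10 OGTT after overnight fast: glucose at −30 min and drug given, then glucose at 0 min. Glucose 3 g/kg given, with readings at 30, 60, 90 and 120 min.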

[5] = tested on: Mus musculus; test: Antihyperglycemic activity in C57BL/Ks db/db mouse assessed as reduction in blood glucose level at 100 mg/kg, po measured 6 days post dose by postprandial glucose tolerance test; format: functional; details: 144 h
Method in brief: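 C57BL/KsBom-db mice, 12–18 weeks, 40–50 g, 5 male and 5 female, at 23 °C with 12/12 h light cycle. Treated orally at 100 mg/kg, vehicle 1.0% gum acacia. Day 6 postprandial test: glucose at −0.5 h and 0 h, then at 1, 2, 3, 4 and 6 h after dosing.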

[6] = molecular target: T1, Tyrosine-protein phosphatase non-receptor type 1 (Homo sapiens) (UniProt P18031); test: Inhibition of protein tyrosine phosphatase-1B at 10 uM incubated for 10 mins using pNPP substrate by modified Goldstein method; parameters: Activity: scale not given: the % may be the effect or the level left
T1 sequence (whole entry): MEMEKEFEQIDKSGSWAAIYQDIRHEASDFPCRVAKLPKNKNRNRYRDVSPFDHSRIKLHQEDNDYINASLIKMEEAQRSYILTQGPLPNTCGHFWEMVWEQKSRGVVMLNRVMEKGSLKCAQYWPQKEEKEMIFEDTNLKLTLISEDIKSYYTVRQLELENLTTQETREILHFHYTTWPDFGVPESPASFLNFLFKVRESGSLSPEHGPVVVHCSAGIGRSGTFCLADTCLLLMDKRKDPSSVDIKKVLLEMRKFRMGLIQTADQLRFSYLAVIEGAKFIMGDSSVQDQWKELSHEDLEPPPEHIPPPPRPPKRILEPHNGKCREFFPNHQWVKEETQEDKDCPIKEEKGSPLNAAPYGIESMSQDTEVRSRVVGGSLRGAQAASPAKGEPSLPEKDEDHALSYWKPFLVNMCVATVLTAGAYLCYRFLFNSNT
Method in brief: (§3)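 PTP-1B: compound preincubated 10 min with enzyme, with or without 0.01% Triton X-100. Then 10 mM pNPP in 50 mM HEPES pH 7.0 with 1 mM DTT and 2 mM EDTA, 30 min at 37 °C. Stopped with 0.1 N NaOH; absorbance read at 410 nm. p-Nitrophenolate calculated using ε 1.78 × 10⁴ M⁻¹cm⁻¹. Sodium orthovanadate used as reference.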

[7] = tested on: Mus musculus; test: Antidyslipidemic activity in C57BL/Ks db/db mouse assessed as reduction in plasma triglyceride level at 100 mg/kg, po; format: functional
Method in brief: (§4)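 db/db mice (C57BL/KsBom, 12–18 weeks, 5 male and 5 female) dosed orally at 100 mg/kg in 1.0% gum acacia. Blood collected on day 8 for serum lipids. Mean ± SD, n = 5, against vehicle-treated db/db controls; Dunnett's test.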

[8] = tested on: Rattus norvegicus; test: Antihyperglycemic activity against sucrose challenged streptozotocin-induced diabetic Sprague-Dawley albino rat assessed as reduction in blood glucose level at 25 mg/kg, po administered 30 mins before sucrose challenge; format: functional; method in brief: as §2
[9] = molecular target: T2, Peroxisome proliferator-activated receptor gamma (Homo sapiens) (UniProt P37231); test: Activation of PPARgamma by receptor transactivation assay
T2 sequence (whole entry): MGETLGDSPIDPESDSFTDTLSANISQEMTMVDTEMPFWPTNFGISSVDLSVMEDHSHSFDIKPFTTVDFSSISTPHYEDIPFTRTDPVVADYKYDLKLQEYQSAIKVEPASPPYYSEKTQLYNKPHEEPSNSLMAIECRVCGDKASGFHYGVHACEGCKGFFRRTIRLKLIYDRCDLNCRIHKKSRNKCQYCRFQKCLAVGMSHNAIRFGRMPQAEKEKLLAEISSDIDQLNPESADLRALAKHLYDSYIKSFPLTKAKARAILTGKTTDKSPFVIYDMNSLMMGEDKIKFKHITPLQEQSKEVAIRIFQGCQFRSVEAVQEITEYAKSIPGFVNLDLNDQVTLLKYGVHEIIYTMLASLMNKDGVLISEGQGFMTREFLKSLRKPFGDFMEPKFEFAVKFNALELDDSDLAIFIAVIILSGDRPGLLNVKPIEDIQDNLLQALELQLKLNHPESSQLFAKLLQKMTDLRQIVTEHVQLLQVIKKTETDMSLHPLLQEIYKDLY

[10] = species: Mus musculus; test: Antihyperglycemic activity in C57BL/Ks db/db mouse assessed as reduction in blood glucose level measured after 3 days relative to control; format: functional
[11] = tested on: Rattus norvegicus; test: Antihyperglycemic activity against sucrose challenged streptozotocin-induced diabetic Sprague-Dawley albino rat assessed as reduction in blood glucose level at 100 mg/kg, po administered 30 mins before sucrose challenge; format: functional; method in brief: as §1
[12] = tested on: Rattus norvegicus; test: Antihyperglycemic activity in Charles Foster/Wistar albino rat assessed as reduction in blood glucose level at 100 mg/kg, po administered 30 mins before sucrose challenge; format: functional
Method in brief: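 Male Charles Foster/Wistar rats, 160 ± 20 g, fasted 16 h; animals with glucose 60–80 mg/dl used, 5–6 per group. Given 100 mg/kg orally as suspension in 1.0% gum acacia (controls vehicle alone). Sucrose 10.0 g/kg orally 30 min later. Glucometer readings at 30, 60, 90, 120 min. Percent activity derived from AUC of treated versus control groups.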

[13] = molecular target: T3, Tyrosine-protein phosphatase non-receptor type 1 (Homo sapiens, UniProt P18031); test: Inhibition of protein tyrosine phosphatase-1B at 10 uM incubated for 10 mins using pNPP substrate in absence of Triton X-100 by modified Goldstein method; method in brief: as §3
T3 sequence (P18031 whole entry): T1 sequence (whole entry)

[14] = tested on: Rattus norvegicus; test: Antihyperglycemic activity against sucrose challenged streptozotocin-induced diabetic Sprague-Dawley albino rat assessed as reduction in blood glucose level at 7.5 mg/kg, po administered 30 mins before sucrose challenge; format: functional; method in brief: as §2
[15] = molecular target: T3, Tyrosine-protein phosphatase non-receptor type 1; test: Inhibition of protein tyrosine phosphatase-1B at 10 uM incubated for 10 mins using pNPP substrate in presence of 0.01% Triton X-100 by modified Goldstein method; method in brief: as §3
[16] = tested on: Rattus norvegicus; test: Antihyperglycemic activity against sucrose challenged streptozotocin-induced diabetic Sprague-Dawley albino rat assessed as reduction in blood glucose level at 15 mg/kg, po administered 30 mins before sucrose challenge; format: functional; method in brief: as §2
[17] = tested on: Mus musculus; test: Antidyslipidemic activity in C57BL/Ks db/db mouse assessed as reduction in plasma cholesterol level at 100 mg/kg, po; format: functional; method in brief: as §4
[18] = tested on: Rattus norvegicus; test: Antihyperglycemic activity against sucrose challenged streptozotocin-induced diabetic Sprague-Dawley albino rat assessed as reduction in blood glucose level at 100 mg/kg, po administered 30 mins before sucrose challenge measured after 24 hrs; format: functional; method in brief: as §1
[19] = tested on: Mus musculus; test: Antidyslipidemic activity in C57BL/Ks db/db mouse assessed as plasma HDL-cholesterol level at 100 mg/kg, po; format: functional; method in brief: as §4
[20] = molecular target: Dipeptidyl peptidase 4 (Homo sapiens) (UniProt P27487); test: Inhibition of DPP4 assessed as rate of substrate cleavage using Gly-Pro-AMC substrate by spectrofluorometry
Dipeptidyl peptidase 4 (Homo sapiens), sequence (P27487 whole entry, looked up): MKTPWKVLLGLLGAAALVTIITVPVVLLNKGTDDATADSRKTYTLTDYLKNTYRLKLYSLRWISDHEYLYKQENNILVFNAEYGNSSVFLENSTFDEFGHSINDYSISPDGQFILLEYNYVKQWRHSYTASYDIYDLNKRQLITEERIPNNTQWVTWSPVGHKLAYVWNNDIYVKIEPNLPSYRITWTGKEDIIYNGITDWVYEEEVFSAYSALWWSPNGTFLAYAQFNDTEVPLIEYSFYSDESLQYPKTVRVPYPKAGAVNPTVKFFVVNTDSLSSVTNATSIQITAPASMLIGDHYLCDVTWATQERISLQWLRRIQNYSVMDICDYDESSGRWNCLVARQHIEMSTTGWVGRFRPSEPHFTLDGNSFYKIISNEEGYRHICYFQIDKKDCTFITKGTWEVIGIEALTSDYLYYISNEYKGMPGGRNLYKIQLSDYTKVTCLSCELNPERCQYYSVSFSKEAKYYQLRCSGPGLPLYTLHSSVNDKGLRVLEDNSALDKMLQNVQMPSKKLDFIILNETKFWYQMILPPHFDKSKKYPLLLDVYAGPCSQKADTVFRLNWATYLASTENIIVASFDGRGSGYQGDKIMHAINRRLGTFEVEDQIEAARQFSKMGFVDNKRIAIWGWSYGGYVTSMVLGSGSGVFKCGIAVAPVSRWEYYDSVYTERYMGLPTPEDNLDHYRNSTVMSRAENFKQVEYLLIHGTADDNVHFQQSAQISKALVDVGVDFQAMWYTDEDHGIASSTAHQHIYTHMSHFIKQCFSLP
Method in brief: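 DPP-IV activity read by fluorescence at 37 °C, excitation 355 nm and emission 460 nm. Initial rate calculated over the first 15 min as increase in fluorescence intensity.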

Row | pIC50 [13] | pIC50 [15] | inhibition [20] | Compound | inhibition in vivo at 100 mg/kg [1] | inhibition in vivo at 50 mg/kg [2] | ED50 [3] | inhibition in vivo at 100 mg/kg [4] | inhibition in vivo at 100 mg/kg [5] | inhibition in vivo at 100 mg/kg [7] | inhibition in vivo at 25 mg/kg [8] | inhibition (INH) [10] | inhibition in vivo at 100 mg/kg [11] | inhibition in vivo at 100 mg/kg [12] | inhibition in vivo at 7.5 mg/kg [14] | inhibition in vivo at 15 mg/kg [16] | inhibition in vivo at 100 mg/kg [17] | inhibition in vivo at 100 mg/kg [18] | Activity [19] | also measured
1 | 5.06 | 5.05 | inactive | COc1ccc(-c2cc(-c3ccccc3)no2)c(OCCN2CCCCC2)c1 | 17.6% | 16.7% | 64.5 mg/kg | 16.1% | 17.4% | -7.5% | 14% | 18.5% | 20.7% | 27.6% | 9.8% | 12.6% | -12.2% | 18.7% | 1.3% | inhibition [6]: 76.3%; Activity [9]: inactive
2 | 5.47 | 5.38 | inactive | COc1ccc(-c2cc(-c3ccccc3)no2)c(OCC(O)CN2CCCC2)c1 (centres undefined) | 18.5% | 17.9% | 80.2 mg/kg | 15.5% | 15.9% | -8.5% | 13.8% | 15.7% | 18.5% | 26.8% | 8.4% | 11.6% | -9.8% | 17.6% | 1.8% | Activity [6]: 86.2%
